According to ChEMBL document CHEMBL3992514, “Synthesis, biological characterisation and structure activity relationships of aromatic bisamidines active against Plasmodium falciparum” (Eur J Med Chem, 2017):

Assays:
HEK293 = experiment: Cytotoxicity against HEK293 cells assessed as decrease in cell viability after 24 hrs by Alamar blue assay; type: ADME, cell-based; details: Homo sapiens, HEK293, 24 h
Plasmodium falciparum [1] = experiment: Antiparasitic activity against drug-sensitive Plasmodium falciparum 3D7 infected in erythrocytes assessed as growth inhibition after 48 hrs by SYBR green 1 dye-based flow cytometry; type: functional, cell-based; details: 3D7, 48 h
Plasmodium falciparum [2] = experiment: Antiparasitic activity against drug-resistant Plasmodium falciparum Dd2 infected in erythrocytes assessed as growth inhibition after 48 hrs by [3H]-hypoxanthine incorporation assay; type: functional, cell-based
[3] = Selectivity index, ratio of IC50 for HEK293 cells to IC50 for drug-sensitive Plasmodium falciparum 3D7 infected in erythrocytes; details: human
[4] = Selectivity index, ratio of IC50 for HEK293 cells to IC50 for drug-resistant Plasmodium falciparum Dd2 infected in erythrocytes; details: human
[5] = Cytotoxicity against HEK293 cells assessed as cell viability at 50 uM after 24 hrs by Alamar blue assay relative to control; type: cell-based; details: human, read-out: Activity
How it was run: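 HEK293 cells kept in DMEM with 10% FCS and 5 mM glutamine at 37 °C, 5% CO2; seeded at 1.5 × 10^3 cells per well, compound added immediately at 50 µM. After 24 h AlamarBlue added, incubated a further 21 h; resorufin fluorescence read at Ex 560/Em 590 nm. Triplicates over three independent experiments.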

[6] = Oral bioavailability in Swiss Webster mouse at 30 mg/kg; type: ADME, organism-based; details: in vivo
Leishmania sp. = experiment: Antiparasitic activity against Leishmania spp.; type: functional
[7] = Cmax in Swiss Webster mouse at 30 mg/kg, po; type: ADME, organism-based; parameters: dose 30 mg/kg, route oral; details: in vivo
Giardia intestinalis = experiment: Antiparasitic activity against Giardia lamblia; type: functional; details: Giardia duodenalis
[8] = Half life in Swiss Webster mouse at 30 mg/kg, po; type: ADME, organism-based; details: in vivo
Plasmodium vivax = experiment: Antimalarial activity against hypnozoite-stage Plasmodium vivax in infected patient assessed as cure rate at 100 mg, po bid administered for 5 days measured every 12 hrs up to day 7, and on day 10, 14, 21, and 28 by Giemsa staining-based assay relative to control; type: functional
Plasmodium falciparum [9] = experiment: Antimalarial activity against Plasmodium falciparum in infected patient assessed as cure rate at 100 mg, po bid administered for 5 days measured every 12 hrs up to day 7, and on day 10, 14, 21, and 28 by Giemsa staining-based assay relative to control; type: functional

SMILES	IC50 (HEK293) [µM]	IC50 (Plasmodium falciparum [1]) [nM]	IC50 (Plasmodium falciparum [2]) [nM]	selectivity ratio [3]	selectivity ratio [4]	further results
N=C(N)c1ccc(-c2cc(CC(=O)N3CCN(c4ncccn4)CC3)c(-c3ccc(C(=N)N)cc3)o2)cc1	> 50	7540	17400	> 7	> 3	
COCc1c(-c2ccc(C(=N)N)cc2)oc(-c2ccc(C(=N)N)cc2)c1COC	> 50	1040	900	> 48	> 56	
CN1CCN(C(=O)Cc2cc(-c3ccc(C(=N)N)cc3)oc2-c2ccc(C(=N)N)cc2)CC1	> 50	> 10000	> 10000			
CCCOCc1c(-c2ccc(C(=N)N)cc2)oc(-c2ccc(C(=N)N)cc2)c1Cl		90	140			viability at 24 h, 50 µM [5]: 1%
CONC(=N)c1ccc(-c2oc(-c3ccc(C(=N)NOC)cc3)c(C)c2C)cc1	> 50	> 1000	10600		> 5	
Cc1c(-c2ccc(C(=N)NCC(C)C)cc2)oc(-c2ccc(C(=N)NCC(C)C)cc2)c1C	33.1	38	150	870	220	
N=C(N)c1ccc(-c2ccc(-c3ccc(C(=N)N)cc3)o2)cc1 [FURAMIDINE]	178	11	50			bioavailability [6]: 0.2%; IC50 (Leishmania sp.): 2800 nM; Cmax [7]: 8 nM; IC50 (Giardia intestinalis): 200 nM; half-life [8]: 4.46 days
N=C(N)c1ccc(-c2cc(CC(=O)NCCCO)c(-c3ccc(C(=N)N)cc3)o2)cc1	> 50	> 10000	22200		> 3	
COCc1c(-c2ccc(C(=N)N)cc2)oc(-c2ccc(C(=N)N)cc2)c1Cl	209	160	90	1310	2320	
N=C(N)c1ccc(-c2cc(CC(=O)N3CCN(CCO)CC3)c(-c3ccc(C(=N)N)cc3)o2)cc1	> 50	> 10000	> 10000			
CCOC(=O)Cc1cc(-c2ccc(C(=N)N)cc2)oc1-c1ccc(C(=N)N)cc1	232	220	860	1060	270	
CN(C)CCCCNC(=O)Cc1cc(-c2ccc(C(=N)N)cc2)oc1-c1ccc(C(=N)N)cc1	> 50	> 10000	> 10000			
N=C(N)c1ccc(-c2cc(CC(=O)N3CCN(C(c4ccccc4)c4ccccc4)CC3)c(-c3ccc(C(=N)N)cc3)o2)cc1	> 50	1430	5330	> 35	> 10	
Cc1c(-c2ccc(C(=N)N)cc2)oc(-c2ccc(C(=N)N)cc2)c1C	74	33	60	2240	1230	
CCCOCc1c(-c2ccc(C(=N)N)cc2)oc(-c2ccc(C(=N)N)cc2)c1COCCC	> 50	390	310	> 161	> 128	
CN(C)CCN=C(Nc1ccc(C(=N)N)cc1)Nc1ccc(C(=N)N)cc1	> 50	> 10000	> 10000			
N=C(N)c1ccc(-c2cc(CC(=O)NCC3CCCCC3)c(-c3ccc(C(=N)N)cc3)o2)cc1	> 50		2420		> 20	
CN1CCN(CCNC(=O)Cc2cc(-c3ccc(C(=N)N)cc3)oc2-c2ccc(C(=N)N)cc2)CC1	> 50	> 10000				
CC(C)OCc1c(-c2ccc(C(=N)N)cc2)oc(-c2ccc(C(=N)N)cc2)c1COC(C)C	> 50	1080	1200	> 46	> 42	
CONC(=N)c1ccc(-c2ccc(-c3ccc(C(=N)NOC)cc3)o2)cc1 [PAFURAMIDINE]						Activity (Plasmodium vivax): >95%; Activity (Plasmodium falciparum [9]): >95%
N=C(N)c1ccc(-c2cc(CC(=O)NCCc3ccccc3)c(-c3ccc(C(=N)N)cc3)o2)cc1	> 50	1180	1190	> 42	> 42	
CCN(CC)CCN=C(Nc1ccc(C(=N)N)cc1)Nc1ccc(C(=N)N)cc1	> 50	> 10000	> 10000			
CN(C)CCCNC(=O)Cc1cc(-c2ccc(C(=N)N)cc2)oc1-c1ccc(C(=N)N)cc1	> 50	> 10000	> 10000			
